# Laboratory results published in ChEMBL document CHEMBL5247578, “Effective synthesis of benzimidazoles-imidazo[1,2-a]pyrazine conjugates: A comparative study of mono-and bis-benzimidazoles for antitumor activity” (Eur J Med Chem, 2019).
# What was measured:
# [1] = test system: NCI-H23; assay: Antiproliferative activity against human NCI-H23 cells assessed as cell growth inhibition at 10 uM incubated for 48 hrs by sulforhodamine B assay relative to control; type: functional
# Outline: (§1)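 NCI-60 single-dose screen at 10^-5 M. Cells grown in RPMI 1640 with 5% FBS and 2 mM L-glutamine, plated at 5,000–40,000 cells/well, and preincubated 24 h. Drug (DMSO stock) added and incubated 48 h at 37 °C, 5% CO2. Adherent cells fixed with cold TCA, stained with 0.4% SRB in 1% acetic acid, dye solubilized in 10 mM trizma base, A515 read. Percent growth taken against time-zero and untreated control.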
# [2] = test system: SW-620; assay: Antiproliferative activity against human SW620 cells assessed as cell growth inhibition at 10 uM incubated for 48 hrs by sulforhodamine B assay relative to control; type: functional; outline: as §1
# [3] = test system: MDA-MB-435; assay: Antiproliferative activity against human MDA-MB-435 cells assessed as cell growth inhibition at 10 uM incubated for 48 hrs by sulforhodamine B assay relative to control; type: functional; outline: as §1
# [4] = test system: SF-539; assay: Antiproliferative activity against human SF-539 cells assessed as cell growth inhibition at 10 uM incubated for 48 hrs by sulforhodamine B assay relative to control; type: functional; outline: as §1
# [5] = test system: HCT-15; assay: Antiproliferative activity against human HCT-15 cells assessed as cell growth inhibition at 10 uM incubated for 48 hrs by sulforhodamine B assay relative to control; type: functional
# Outline: (§2)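 NCI-60 one-dose prescreen at 10^-5 M. Cells grown in RPMI 1640 with 5% FBS and 2 mM glutamine, preincubated 24 h, then exposed 48 h at 37 °C. Adherent lines TCA-fixed, SRB-stained, A515 read. Growth percent relative to time-zero and control; negative values mean cell kill.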
# [6] = test system: NCI-H226; assay: Antiproliferative activity against human NCI-H226 cells assessed as cell growth inhibition at 10 uM incubated for 48 hrs by sulforhodamine B assay relative to control; type: functional; outline: as §1
# [7] = test system: A498; assay: Antiproliferative activity against human A498 cells assessed as cell growth inhibition at 10 uM incubated for 48 hrs by sulforhodamine B assay relative to control; type: functional
# Outline: (§3)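 Single-dose NCI-60 prescreen at 10^-5 M. Cells in RPMI 1640 with 5% FBS and 2 mM L-glutamine, seeded 5,000–40,000 cells/well with 24 h preincubation, then drug exposure for 48 h at 37 °C under 5% CO2. Growth read by SRB staining of TCA-fixed cells at 515 nm against time-zero and untreated controls. Negative growth values denote cell kill.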
# [8] = test system: SK-MEL-2; assay: Antiproliferative activity against human SK-MEL-2 cells assessed as cell growth inhibition at 10 uM incubated for 48 hrs by sulforhodamine B assay relative to control; type: functional; outline: as §1
# [9] = test system: KM12; assay: Antiproliferative activity against human KM12 cells assessed as cell growth inhibition at 10 uM incubated for 48 hrs by sulforhodamine B assay relative to control; type: functional; outline: as §1
# [10] = test system: SN12C; assay: Antiproliferative activity against human SN12C cells assessed as cell growth inhibition at 10 uM incubated for 48 hrs by sulforhodamine B assay relative to control; type: functional; outline: as §1
# [11] = test system: NCI-H322M; assay: Antiproliferative activity against human NCI-H322M cells assessed as cell growth inhibition at 10 uM incubated for 48 hrs by sulforhodamine B assay relative to control; type: functional; outline: as §1
# [12] = test system: RXF 393; assay: Antiproliferative activity against human RXF 393 cells assessed as cell growth inhibition at 10 uM incubated for 48 hrs by sulforhodamine B assay relative to control; type: functional; outline: as §1
# [13] = test system: NCI/ADR-RES; assay: Antiproliferative activity against human NCI/ADR-RES cells assessed as cell growth inhibition at 10 uM incubated for 48 hrs by sulforhodamine B assay relative to control; type: functional; outline: as §1
# [14] = test system: HCT-116; assay: Antiproliferative activity against human HCT-116 cells assessed as cell growth inhibition at 10 uM incubated for 48 hrs by sulforhodamine B assay relative to control; type: functional; outline: as §2
# [15] = test system: UO-31; assay: Antiproliferative activity against human UO-31 cells assessed as cell growth inhibition at 10 uM incubated for 48 hrs by sulforhodamine B assay relative to control; type: functional; outline: as §1
# [16] = test system: HOP-92; assay: Antiproliferative activity against human HOP-92 cells assessed as cell growth inhibition at 10 uM incubated for 48 hrs by sulforhodamine B assay relative to control; type: functional; outline: as §2
# [17] = test system: NCI-H460; assay: Antiproliferative activity against human NCI-H460 cells assessed as cell growth inhibition at 10 uM incubated for 48 hrs by sulforhodamine B assay relative to control; type: functional; outline: as §1
# [18] = test system: 786-0; assay: Antiproliferative activity against human 786-0 cells assessed as cell growth inhibition at 10 uM incubated for 48 hrs by sulforhodamine B assay relative to control; type: functional; outline: as §3
# [19] = test system: MCF7; assay: Antiproliferative activity against human MCF7 cells assessed as cell growth inhibition at 10 uM incubated for 48 hrs by sulforhodamine B assay relative to control; type: functional; outline: as §1
# [20] = test system: PC-3; assay: Antiproliferative activity against human PC-3 cells assessed as cell growth inhibition at 10 uM incubated for 48 hrs by sulforhodamine B assay relative to control; type: functional; outline: as §1
# [21] = test system: CCRF-CEM; assay: Antiproliferative activity against human CCRF-CEM cells assessed as cell growth inhibition at 10 uM incubated for 48 hrs by sulforhodamine B assay relative to control; type: functional; outline: as §3
# [22] = test system: OVCAR-8; assay: Antiproliferative activity against human OVCAR-8 cells assessed as cell growth inhibition at 10 uM incubated for 48 hrs by sulforhodamine B assay relative to control; type: functional; outline: as §1
# [23] = test system: RPMI-8226; assay: Antiproliferative activity against human RPMI-8226 cells assessed as cell growth inhibition at 10 uM incubated for 48 hrs by sulforhodamine B assay relative to control; type: functional; outline: as §1
# [24] = n-Octanol/phosphate buffer partition coefficient, logP of the compound at pH 7.4 incubated for 85 mins by shake-flask method; type: physicochemical
# Outline: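 Octanol–water partition by shake-flask: n-octanol with 0.15 M phosphate buffer pH 7.4 at 10:1 volumes. Buffer-phase absorbance read before mixing, then shaken 50 min and centrifuged at 2500 rpm for 35 min. Buffer absorbance read again; P = (Ai−Af)/Af × Vw/Vo.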
# [25] = test system: SNB-75; assay: Antiproliferative activity against human SNB-75 cells assessed as cell growth inhibition at 10 uM incubated for 48 hrs by sulforhodamine B assay relative to control; type: functional; outline: as §1
# [26] = test system: A549; assay: Antiproliferative activity against human A549 cells assessed as cell growth inhibition at 10 uM incubated for 48 hrs by sulforhodamine B assay relative to control; type: functional; outline: as §3
# [27] = test system: HT-29; assay: Antiproliferative activity against human HT-29 cells assessed as cell growth inhibition at 10 uM incubated for 48 hrs by sulforhodamine B assay relative to control; type: functional; outline: as §1
# [28] = test system: OVCAR-5; assay: Antiproliferative activity against human OVCAR-5 cells assessed as cell growth inhibition at 10 uM incubated for 48 hrs by sulforhodamine B assay relative to control; type: functional; outline: as §1
# [29] = test system: NCI-H522; assay: Antiproliferative activity against human NCI-H522 cells assessed as cell growth inhibition at 10 uM incubated for 48 hrs by sulforhodamine B assay relative to control; type: functional; outline: as §1
# [30] = test system: M14; assay: Antiproliferative activity against human M14 cells assessed as cell growth inhibition at 10 uM incubated for 48 hrs by sulforhodamine B assay relative to control; type: functional; outline: as §1
# [31] = test system: LOX IMVI; assay: Antiproliferative activity against human LOX IMVI cells assessed as cell growth inhibition at 10 uM incubated for 48 hrs by sulforhodamine B assay relative to control; type: functional; outline: as §1
Structure (SMILES),inhibition at 10 µM [1] [%],inhibition at 10 µM [2] [%],inhibition at 10 µM [3] [%],inhibition at 10 µM [4] [%],inhibition at 10 µM [5] [%],inhibition at 10 µM [6] [%],inhibition at 10 µM [7] [%],inhibition at 10 µM [8] [%],inhibition at 10 µM [9] [%],inhibition at 10 µM [10] [%],inhibition at 10 µM [11] [%],inhibition at 10 µM [12] [%],inhibition at 10 µM [13] [%],inhibition at 10 µM [14] [%],inhibition at 10 µM [15] [%],inhibition at 10 µM [16] [%],inhibition at 10 µM [17] [%],inhibition at 10 µM [18] [%],inhibition at 10 µM [19] [%],inhibition at 10 µM [20] [%],other results
COc1ccc(-c2cn3ccnc3c(-c3ccc4ncn(C5CCCCC5)c4c3)n2)cc1,62.1,77.8,-18.6,-43.4,78.8,35.9,-12.3,94.3,83.2,63.6,31.5,-8.48,87.2,91.3,61.5,52.3,91.1,83.2,80.2,95.2,inhibition at 10 µM [21]: 93.3%; inhibition at 10 µM [22]: 71.2%; inhibition at 10 µM [23]: 95.6%; logD at 1.417 h [24]: 1.41; inhibition at 10 µM [25]: -26.3%; inhibition at 10 µM [26]: 68.6%; inhibition at 10 µM [27]: 92.5%; inhibition at 10 µM [28]: 58.8%; inhibition at 10 µM [29]: -20.9%; inhibition at 10 µM [30]: 89.2%; inhibition at 10 µM [31]: 69.6%
Brc1ccc(-c2cn3ccnc3c(-c3ccc4ncn(C5CCCCC5)c4c3)n2)cc1,8.38,21.9,58.4,24.4,35.8,23.3,20.7,24.1,23.3,18.4,4.21,34,30.5,31.2,42.9,34.1,13.2,18,46.4,42.4,inhibition at 10 µM [22]: 13.2%; inhibition at 10 µM [23]: 32%; logD at 1.417 h [24]: 1.73; inhibition at 10 µM [25]: 34.5%; inhibition at 10 µM [26]: 15.3%; inhibition at 10 µM [27]: 20.9%; inhibition at 10 µM [28]: 8.95%; inhibition at 10 µM [29]: 35.5%; inhibition at 10 µM [30]: 26.9%; inhibition at 10 µM [31]: 30.7%
